Screening data from PubChem BioAssay.
Shown are actives, neighbours in structure and some others; about 1.8% of the full set was active somewhere.
STEP inh = blocks human striatal-enriched tyrosine phosphatase; 360,000 compounds, 0.25% hits; inhibition, % at 20 µM; recombinant STEP, OMFP fluorogenic substrate, fluorescence; AID 588621; P54829;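 active = inhibition at 20 µM, scaled per plate between control wells, above about 37%, limit read from the data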;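 also: 0% = DMSO with enzyme and substrate and 100% = substrate only without enzyme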
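Assay system: isolated STEP enzyme / Timing: 20 min at room temperature, dark / Doses: 20 µM, 1% DMSO / Technique: fluorescence intensity, excitation 480 nm, emission 540 nm / Reagent: fluorogenic phosphatase substrate OMFP at 25 µM final / Measure: percent inhibition scaled to no-enzyme and uninhibited-enzyme controls, plate-pattern corrected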
SUMO1 PPI mod = modulators of human SUMO1-mediated protein-protein interactions; 360,000 compounds, 0.33% hits; AID 602429; SUMO1 binding to a labelled peptide, TR-FRET, 1 h; inhibition, % at 20 µM; in the data active = inhibition above about 37%
Target sequence (P63165 whole entry, looked up): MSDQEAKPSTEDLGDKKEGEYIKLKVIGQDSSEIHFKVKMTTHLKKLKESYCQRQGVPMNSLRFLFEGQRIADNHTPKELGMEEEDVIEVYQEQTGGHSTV
DNMT1 block = inhibitors of human DNMT1; DNMT1 molecular beacon, Hinp1I cleavage, fluorescence; inhibition (reported as % activation of signal), % at 10 µM; 360,000 compounds, 0.83% hits; AID 588458; in the data active = inhibition above about 50%
HKDC1 inhibitor = blocks human hexokinase HKDC1 activity; Q2TB90; recombinant HKDC1, G6PDH/diaphorase resazurin coupled fluorescence; inhibition, % at 20 µM; 340,000 compounds, 0.16% hits;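 active = inhibition above about 35% when tested at 20 µM, limit read from the data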;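 also: plate controls were DMSO wells with enzyme for no effect and DMSO wells lacking enzyme for full effect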
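Test system: recombinant HKDC1 (HK5) hexokinase enzyme, produced in-house; Amount: enzyme 5 µg/mL final; Buffer or medium: Tris pH 8.0 buffer with MgCl2, Tween-20, BSA, BME; Reagent: glucose and ATP substrates; Doses: 20 µM test compound, 1% DMSO; Incubation: 90 min reaction incubation at room temperature, dark; Detection: resorufin fluorescence at 613 nm.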
Scp1 inh = inhibitors of human Scp-1 phosphatase; Recombinant Scp1, phosphopeptide, malachite green phosphate absorbance; inhibition, % at 20 µM; 340,000 compounds, 0.88% hits; AID 493091;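 active = inhibition above about 50% at 20 µM, limit read from the data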;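 also: plate controls were DMSO wells with enzyme for no effect and wells lacking enzyme for full effect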
Target sequence (Q9GZU7 76-261 limits assumed): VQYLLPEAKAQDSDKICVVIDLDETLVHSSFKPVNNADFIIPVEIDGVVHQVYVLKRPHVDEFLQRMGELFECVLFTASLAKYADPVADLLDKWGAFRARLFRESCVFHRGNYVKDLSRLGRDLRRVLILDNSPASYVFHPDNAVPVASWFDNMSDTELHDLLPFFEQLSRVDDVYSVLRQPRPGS
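Test system – truncated SCP-1 phosphatase (76-261aa) · Reagent – Phosphorylated 17-residue peptide substrate · Incubation – 45 min room-temperature reaction, 5 min colour, 30 min stabiliser · Detection – colorimetric phosphate reagent with accelerator and stabiliser, absorbance at 630 nm · Measure – % inhibition at 20 µM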
LMPTP inh = blocks human LMPTP phosphatase | P24666 | recombinant LMPTP-A, OMFP fluorogenic substrate, fluorescence intensity | inhibition, % at 20 µM | 360,000 compounds, 0.22% hits;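 active = compounds that cut the enzyme signal by at least half of the control window in the single-dose screen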;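 also: plate controls were DMSO wells with enzyme plus substrate for no effect and substrate without enzyme for full effect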
Target sequence (P24666 whole entry, looked up): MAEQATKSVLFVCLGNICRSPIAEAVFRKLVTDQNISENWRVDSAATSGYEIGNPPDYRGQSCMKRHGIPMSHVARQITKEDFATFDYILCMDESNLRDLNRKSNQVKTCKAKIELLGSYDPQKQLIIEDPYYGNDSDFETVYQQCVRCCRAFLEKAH
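Test system: LMPTP-A phosphatase enzyme; input: 0.625 nM LMPTP-A final; reagent: OMFP substrate, 400 µM final; compound dosing: 20 µM single dose, 3% DMSO; incubation: 50 min dark incubation at room temperature; measured by: endpoint fluorescence intensity from OMFP dephosphorylation; measure: % inhibition relative to no-enzyme and uninhibited control wells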
* hit, by the source's call.

O=C(Nc1nc2ccccc2s1)c1ccc(Cl)s1 was read as STEP inh -2, SUMO1 PPI mod 2, DNMT1 block 0, HKDC1 inhibitor -6, Scp1 inh -12 and LMPTP inh -1.
`O=C1C=C(c2ccc3cc[nH]c3c2)C[C@@H](c2ccc3c(c2)OCO3)C1` gave STEP inh 0, SUMO1 PPI mod -7, DNMT1 block 12, HKDC1 inhibitor 0, Scp1 inh 67* and LMPTP inh 5.
For Cc1ccc(Nc2ccc(N)cc2S(=O)(=O)O)cc1 the results were STEP inh 5, SUMO1 PPI mod 27, DNMT1 block 13, HKDC1 inhibitor 1, Scp1 inh 15 and LMPTP inh 67*.
`CCc1c(C)nc(N)n2c(SCC(=O)Nc3ccccc3)nnc12` gave STEP inh 3, SUMO1 PPI mod 1, DNMT1 block 4, HKDC1 inhibitor 0, Scp1 inh -1 and LMPTP inh -2.
Screening CN1CCc2nc3sc(C(=O)C45CC6CC(CC(C6)C4)C5)c(N)c3cc2C1 returned STEP inh 5, SUMO1 PPI mod 6, DNMT1 block 78*, HKDC1 inhibitor 26, Scp1 inh 2 and LMPTP inh 2.
For Cc1ccccc1CN(CC1CCC(C(=O)O)CC1)C(=S)Nc1ccccc1F (stereo not drawn) the results were STEP inh 2, SUMO1 PPI mod 1, DNMT1 block 0, HKDC1 inhibitor 2, Scp1 inh 9 and LMPTP inh 1.
`O=C(C1=C[C@@H]2[C@H]3C(=O)N(c4cccc(Cl)c4)C(=O)[C@H]3[C@@H](C(=O)c3ccc(Cl)cc3)N2C=C1)c1ccccc1` gave STEP inh 4, SUMO1 PPI mod -3, DNMT1 block 69*, HKDC1 inhibitor 1, Scp1 inh -10 and LMPTP inh 3.
Screening CCN1CCC2(CC1)N=C(c1ccc(F)cc1)C(=S)N2C(=O)c1ccc(C(C)(C)C)cc1 returned STEP inh 56*, SUMO1 PPI mod 17, DNMT1 block 4, HKDC1 inhibitor 4, Scp1 inh 6 and LMPTP inh -1.
Screening COc1ccc(C(C(=O)NC2CCCC2)n2c(C3CCN(C(C)=O)CC3)nc3ccccc32)cc1 (stereo not drawn) returned SUMO1 PPI mod -6 and LMPTP inh -1.
N#Cc1c(NC(=O)/C=C/C(=O)O)sc2c1CCN(Cc1ccccc1)C2 was read as STEP inh 2, SUMO1 PPI mod 10, DNMT1 block 37, HKDC1 inhibitor 7, Scp1 inh 68* and LMPTP inh 47*.
For O=C1CC(NS(=O)(=O)c2cccnc2)CN1c1ccc(F)cc1 (stereo not drawn) the results were STEP inh 0, SUMO1 PPI mod 2, DNMT1 block 1, HKDC1 inhibitor -7, Scp1 inh 4 and LMPTP inh 0.
Screening CC(C)CCN1C(=O)c2cccc3c(N)ccc(c23)C1=O returned STEP inh -114, SUMO1 PPI mod -90, DNMT1 block 122*, HKDC1 inhibitor 5, Scp1 inh -7 and LMPTP inh -5.
`CCN1CCc2c(sc(NC(=S)NC(=O)c3ccccc3)c2C#N)C1` gave STEP inh -3, SUMO1 PPI mod -1, DNMT1 block -5, HKDC1 inhibitor -1, Scp1 inh 9 and LMPTP inh 58*.
`COc1cc(NC(=O)C2CCC(CNc3c(N4CCCCC4)c(=O)c3=O)CC2)cc(OC)c1` (stereo not drawn) gave STEP inh -2, SUMO1 PPI mod 7, DNMT1 block 52*, HKDC1 inhibitor 1, Scp1 inh -3 and LMPTP inh 1.
Screening Cc1cc(C(=O)N/N=C/c2cccc3ccccc23)c(C)o1 returned STEP inh 3, SUMO1 PPI mod -10, DNMT1 block 1, HKDC1 inhibitor 1, Scp1 inh -7 and LMPTP inh 2.
For Cn1nc(C(F)(F)F)c(C(=O)Nc2ccc(Cl)cc2)c1Cl the results were STEP inh -5, SUMO1 PPI mod 41*, DNMT1 block 3, HKDC1 inhibitor -2, Scp1 inh 3 and LMPTP inh -1.
O=S(=O)(O)c1cccc2c(N=Nc3ccc(O)c4ncccc34)cccc12 was read as STEP inh 51*, SUMO1 PPI mod 28, DNMT1 block 50, HKDC1 inhibitor 10, Scp1 inh 95* and LMPTP inh 51*.
`CC[C@H]1OC(=O)[C@H](C)[C@@H](O[C@H]2C[C@@](C)(OC)[C@@H](O)[C@H](C)O2)[C@H](C)[C@@H](O[C@@H]2O[C@H](C)C[C@H](N(C)C)[C@H]2O)[C@](C)(O)C[C@@H](C)C(=O)[C@H](C)[C@@H](O)[C@]1(C)O` gave STEP inh 1, SUMO1 PPI mod 14, DNMT1 block 77*, HKDC1 inhibitor -5, Scp1 inh 8 and LMPTP inh 75*.
Screening CCOc1ccc(NC(=O)CN(C)C(=O)c2cc(S(=O)(=O)N3CCCCC3)ccc2C)cc1OCC returned STEP inh -1, SUMO1 PPI mod 1, DNMT1 block 2, HKDC1 inhibitor 2, Scp1 inh -6 and LMPTP inh -1.
For CCOc1ccccc1CN1CCCC(CNC(=O)Cc2ccc(OC)cc2)C1 (stereo not drawn) the results were STEP inh -2, SUMO1 PPI mod 1, DNMT1 block 4, HKDC1 inhibitor -3, Scp1 inh -4 and LMPTP inh 0.
`COCCN=c1scc(-c2ccco2)n1/N=C/c1ccc(O)c(O)c1O` gave STEP inh 8, SUMO1 PPI mod 19, DNMT1 block 70*, HKDC1 inhibitor 21, Scp1 inh 89* and LMPTP inh 73*.
`CN(C)S(=O)(=O)c1cc(NC(=O)c2cc(=O)c3ccccc3o2)ccc1Cl` gave STEP inh 0, SUMO1 PPI mod -15, DNMT1 block -3, HKDC1 inhibitor 3, Scp1 inh -8 and LMPTP inh 1.
Screening CC(Sc1nnc(CN2CCCC2)n1Cc1ccccc1)C(=O)Nc1ccc(F)cc1Cl (stereo not drawn) returned STEP inh -2, SUMO1 PPI mod 2, DNMT1 block 1, HKDC1 inhibitor -1, Scp1 inh -5 and LMPTP inh 0.
COc1ccc(C)cc1N=Nc1ccc(O)c2ncccc12 was read as STEP inh 4, SUMO1 PPI mod -22, DNMT1 block 7, HKDC1 inhibitor -31, Scp1 inh -4 and LMPTP inh 5.
O=C(Nc1ccc(-c2nc3ccccc3[nH]2)cc1)c1ccc2c(c1)OCO2 was read as STEP inh 5, SUMO1 PPI mod 42*, DNMT1 block 18, HKDC1 inhibitor -7, Scp1 inh 1 and LMPTP inh 7.
`C#CCOCCOCCOCCNc1nc(N2CCN(C(=O)CCCCCCCCCCNC(=O)[C@@H](CCSC)n3cc(CCO)nn3)CC2)nc(N2CCN(C(=O)CCCCCCCCCCNC(=O)[C@H](CCCN=C(N)N)n3cc(C[C@@H](C)CC)nn3)CC2)n1` gave STEP inh 18, SUMO1 PPI mod 80*, DNMT1 block -106, HKDC1 inhibitor 10, Scp1 inh 43 and LMPTP inh 12.
